# Experimental data: ChEMBL document CHEMBL1133655, “Preparation and biological activity of amino acid and peptide conjugates of antitumor hydroxymethylacylfulvene” (J Med Chem, 2000)
# Peptide text beside a SMILES is read from it. * marks the point of attachment. X1 = CC1=C(C*)C2=C(C)C3(CC3)[C@@](C)(O)C(=O)C2=C1
# Experiment: Concentration required for 50% toxicity in metastatic lung carcinoma (MV522) cells.
# Details: Homo sapiens
# Summary of the method: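 Compounds held as 1 mg/mL DMSO stock, diluted in 20% DMSO/phosphate-buffered saline just before addition to MV 522 cultures; controls got equal DMSO/PBS. After 48 h incubation, cells were washed, stained with trypan blue and counted. Counts were reported as corresponding closely with colony-forming assay values.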
row,SMILES,IC50
1,CC(=O)N[C@@H](CSCC1=C(C)C=C2C(=O)[C@](C)(O)C3(CC3)C(C)=C21)C(=O)N[C@@H](CC(C)C)C(=O)N[C@@H](CC(C)C)C(=O)N[C@@H](CC(C)C)C(=O)O (Ac-C(X1)LLL-OH),24.7 µM
2,CC1=CC2=C(C)C3(CC3)[C@@](C)(O)C(=O)C2=C1 [ACYLFULVENE],0.35 µM
3,CC1=C(CO)C2=C(C)C3(CC3)[C@@](C)(O)C(=O)C2=C1 [IROFULVEN],0.004 µM
4,CC(=O)N[C@@H](CSCC1=C(C)C=C2C(=O)[C@](C)(O)C3(CC3)C(C)=C21)C(=O)N[C@@H](Cc1ccccc1)C(=O)NCC(=O)N[C@@H](CC(C)C)C(=O)O (Ac-C(X1)FGL-OH),37.2 µM
5,CC(=O)N[C@@H](CSCC1=C(C)C=C2C(=O)[C@](C)(O)C3(CC3)C(C)=C21)C(=O)N[C@@H](CC(C)C)C(=O)NCC(=O)N[C@@H](Cc1ccccc1)C(=O)O (Ac-C(X1)LGF-OH),28.2 µM
6,CC1=C2C(=C[C@@](C)(CO)C2O)C(=O)[C@](C)(O)C12CC2 (stereo partly specified),0.073 µM
7,CC(=O)N[C@@H](CSCC1=C(C)C=C2C(=O)[C@](C)(O)C3(CC3)C(C)=C21)C(=O)N[C@@H](CC(C)C)C(=O)N[C@@H](CC(C)C)C(=O)N[C@@H](Cc1ccccc1)C(=O)O (Ac-C(X1)LLF-OH),> 40 µM
8,CC1=C(CSCC[C@H](N)C(=O)O)C2=C(C)C3(CC3)[C@@](C)(O)C(=O)C2=C1,> 50 µM
9,CC1=C(CSCC(NC(=O)CCC(N)C(=O)O)C(=O)NCC(=O)O)C2=C(C)C3(CC3)[C@@](C)(O)C(=O)C2=C1 (stereo partly specified),15.5 µM
10,CC1=C(CSCC(N)C(=O)O)C2=C(C)C3(CC3)[C@@](C)(O)C(=O)C2=C1 (stereo partly specified),29.2 µM
11,CC(=O)NC(CSCC1=C(C)C=C2C(=O)[C@](C)(O)C3(CC3)C(C)=C21)C(=O)N[C@@H](C)c1ccccc1 (stereo partly specified),2.5 µM
